Published values collected from several papers.
Lines come from different studies, so protocols differ.
PLEKHA3: PLEKHA3 (Homo sapiens, UniProt Q9HB20)
ADRA2C: Alpha-2C adrenergic receptor (ADRA2C, Homo sapiens, UniProt P18825)
Fibroblast growth factor 14: Fibroblast growth factor 14 (Homo sapiens, UniProt Q92915)
MAPK14: Mitogen-activated protein kinase 14 (MAPK14, Homo sapiens, UniProt Q16539)

SMILES	target	effect on	action	technique	endpoint	value
CCOc1ccc(C(=O)CC(SCc2ccc(OC)cc2)C(=O)O)cc1 (stereo not drawn)	PLEKHA3	ligand displacement	–	FP	Ki	27 µM
Cc1cc(Oc2ncccc2CN2CCN(C(c3ccccc3)c3ccccc3)CC2)ccc1-c1c(C)c(=O)[nH]c(=O)n1C	ADRA2C	ligand displacement	–	radioligand	Ki	0.137 µM
CCOc1ccccc1C(=O)CC(SCc1ccc(Cl)cc1)C(=O)O (stereo not drawn)	PLEKHA3	ligand displacement	–	FP	Ki	7.8 µM
Cc1cccc(NC(=O)Cn2cc(CO)c3ccccc32)c1	Fibroblast growth factor 14	binding	–	SPR	Kd	1.9 µM
c1coc(-c2n[nH]cc2-c2ccnc3ccccc23)c1	MAPK14	enzyme activity	inhibitor	ADP detection	IC50	1.8 µM
C[C@H](Cc1ccc(O)c(O)c1)[C@@H](C)Cc1ccc(O)c(O)c1	pyrD (Pseudomonas aeruginosa, UniProt Q9HZF8)	binding	–	ITC	Kd	7.5 µM
Cn1cc(-c2ccnc3ccccc23)c(-c2ccccn2)n1	MAPK14	enzyme activity	inhibitor	ADP detection	IC50	9.4 µM
CCOc1ccc(C(=O)CC(SCc2cccc(Br)c2)C(=O)O)cc1 (stereo not drawn)	PLEKHA3	ligand displacement	–	FP	Ki	6.03 µM
CC(C)=CC[C@@H](O)C1=CC(=O)c2c(O)ccc(O)c2C1=O	Interleukin-6 (IL6, Homo sapiens, UniProt P05231)	binding	–	BLI	Kd	0.91 µM
Cc1cc(Oc2ncccc2CN2CCN(c3ccc([N+](=O)[O-])cc3Cl)CC2)ccc1-c1c(C)c(=O)[nH]c(=O)n1C	ADRA2C	ligand displacement	–	radioligand	Ki	0.623 µM
CC(=O)Nc1ccc(Oc2ccc3c(c2)C(=O)N(c2cc(C)ccc2C)C3=O)cc1	Fibroblast growth factor 14	binding	–	SPR	Kd	13.6 µM
Cc1cc(Oc2ncccc2CN2CCN(c3ccc([N+](=O)[O-])cc3C(F)(F)F)CC2)ccc1-c1c(C)c(=O)[nH]c(=O)n1C	ADRA2C	ligand displacement	–	radioligand	Ki	0.401 µM
O=C(O)c1cc(-c2ccc(-c3cc[nH]n3)cc2)c2ccc(-c3ccc(C(F)(F)F)cc3)cc2c1	ADRA2C	cell-free assay	–	radioligand	Ki	6.5 µM
CCOc1ccc(C(=O)CC(SCc2ccc(Cl)cc2)C(=O)O)cc1OCC (stereo not drawn)	PLEKHA3	ligand displacement	–	FP	Ki	6.81 µM
Cc1cc(Oc2ncccc2CN2CCN(c3ccc(Br)cc3)CC2)ccc1-c1c(C)c(=O)[nH]c(=O)n1C	ADRA2C	ligand displacement	–	radioligand	Ki	0.0761 µM
